Data as given in ChEMBL document CHEMBL3352644, “Selenadiazole derivatives as potent thioredoxin reductase inhibitors that enhance the radiosensitivity of cancer cells” (Eur J Med Chem, 2014).
Converted amounts (≈) assume the structure as drawn. The source made the active and inactive calls. The rule behind the calls is not given here.

Legend:
A-375 [1] = experiment: Induction of cell morphological changes in human A375 cells incubated for 6 hrs followed by irradiation with 8 Gy X-ray at 37 degC for 12 hrs by microscopy; assay type: functional, cell-based
A-375 [2] = experiment: Induction of cell cycle arrest in human A375 cells assessed as accumulation at G2/M phase at 10 ug/mL incubated for 6 hrs followed by irradiation with 8 Gy X-ray at 37 degC for 12 hrs by propidium iodide staining based flow cytometry (reference value: 47.2%); assay type: functional
Outline: (§1)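 A375 cells treated at 10 or 4 µg/ml for 6 h, given 0 or 8 Gy X-ray, then 12 h more. Trypsinized, washed in PBS, fixed overnight in ice-cold 75% ethanol at −20 °C. Stained with propidium iodide, 30 min at 37 °C in the dark; DNA content and sub-G1 population read by flow cytometry.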

A-375 [3] = experiment: Induction of cell cycle arrest in human A375 cells assessed as accumulation at G2/M phase at 10 ug/mL incubated for 18 hrs by propidium iodide staining based flow cytometry (reference value: 13.9%); assay type: functional; outline: as §1
A-375 [4] = experiment: Induction of ROS generation in human A375 cells at 16 ug/mL […] by DCF and DHE dye based fluorescence assay; assay type: functional, cell-based
A-375 [5] = experiment: Induction of cell cycle arrest in human A375 cells assessed as accumulation at S phase at 10 ug/mL incubated for 6 hrs followed by irradiation with 8 Gy X-ray at 37 degC for 12 hrs by propidium iodide staining based flow cytometry (reference value: 7.9%); assay type: functional; outline: as §1
A-375 [6] = experiment: Induction of cell cycle arrest in human A375 cells assessed as accumulation at G1/G0 phase at 10 ug/mL incubated for 18 hrs by propidium iodide staining based flow cytometry (reference value: 48.9%); assay type: functional; outline: as §1
A-375 [7] = experiment: Induction of ROS generation in human A375 cells at 8 ug/mL incubated for 6 hrs followed by irradiation with 8 Gy X-ray at 37 degC for 12 hrs by DCF and DHE dye based fluorescence assay; assay type: functional, cell-based
Outline: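 A375 cells (4 × 10⁴/well) cultured 24 h, then treated 6 h at 8 or 16 µg/ml or at 2 or 4 µg/ml, and given 0 or 8 Gy X-ray. Loaded with H₂DCF or DHE for 30 min at 37 °C in the dark. Fluorescence read at 485/535 nm (DCF) or 480/610 nm (DHE); % of control.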

A-375 [8] = experiment: Induction of cell cycle arrest in human A375 cells assessed as accumulation at G1/G0 phase at 10 ug/mL incubated for 6 hrs followed by irradiation with 8 Gy X-ray at 37 degC for 12 hrs by propidium iodide staining based flow cytometry (reference value: 44.9%); assay type: functional; outline: as §1
A-375 [9] = experiment: Induction of apoptosis in human A375 cells assessed as accumulation at subG1 phase at 10 ug/mL incubated for 18 hrs by propidium iodide staining based flow cytometry (reference value: 1.8%); assay type: functional; outline: as §1
A-375 [10] = experiment: Induction of apoptosis in human A375 cells assessed as accumulation at subG1 phase at 10 ug/mL incubated for 6 hrs followed by irradiation with 8 Gy X-ray at 37 degC for 12 hrs by propidium iodide staining based flow cytometry (reference value: 2.3%); assay type: functional; outline: as §1
A-375 [11] = experiment: Induction of ROS generation in human A375 cells at 16 ug/mL incubated for 6 hrs followed by irradiation with 8 Gy X-ray at 37 degC for 12 hrs by DCF and DHE dye based fluorescence assay
A-375 [12] = experiment: Induction of cell cycle arrest in human A375 cells assessed as accumulation at S phase at 10 ug/mL incubated for 18 hrs by propidium iodide staining based flow cytometry (reference value: 37.2%); assay type: functional; outline: as §1
A-375 [13] = experiment: Induction of ROS generation in human A375 cells at 8 ug/mL […] by DCF and DHE dye based fluorescence assay; assay type: functional, cell-based
A-375 [14] = experiment: Cytotoxicity against human A375 cells incubated for 6 hrs followed by irradiation with 8 Gy X-ray at 37 degC for 12 hrs by MTT assay; assay type: functional, cell-based; conditions: A-375, light or radiation study
Outline: (§2)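 A375 cells (DMEM, 10% FBS, 37 °C, 5% CO2) seeded at 4 × 10⁴ cells/well and grown to 70–80% confluence. Treated with 0, 1, 2, 4, 8, 16 or 32 µg/ml for 6 h, then given 0 or 8 Gy X-ray (linear accelerator, 1.5 Gy/min), then 12 h more at 37 °C. MTT 4 h, formazan dissolved in DMSO, read at 570 nm; % of control; three repeats.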

A-375 [15] = experiment: Cytotoxicity against human A375 cells after 18 hrs by MTT assay; assay type: functional, cell-based; conditions: A-375, 18 h; outline: as §2
A-375 [16] = experiment: Induction of cell shrinkage in human A375 cells incubated for 6 hrs followed by irradiation with 8 Gy X-ray at 37 degC for 12 hrs by microscopy; assay type: functional, cell-based
Outline: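 A375 cells in DMEM with 10% FBS, 37 °C, 5% CO2. Pretreated with agent 6 h, then 0 or 8 Gy X-ray from a linear accelerator at 1.5 Gy/min, room temperature. Incubated a further 12 h; morphology imaged.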

SMILES | Activity (A-375 [1]) | Activity (A-375 [2]) [%] | Activity (A-375 [3]) [%] | Activity (A-375 [4]) | Activity (A-375 [5]) [%] | Activity (A-375 [6]) [%] | Activity (A-375 [7]) | Activity (A-375 [8]) [%] | Activity (A-375 [9]) [%] | Activity (A-375 [10]) [%] | Activity (A-375 [11]) | Activity (A-375 [12]) [%] | Activity (A-375 [13]) | IC50 (A-375 [14]) [µg/mL] | IC50 (A-375 [15]) [µg/mL] | Activity (A-375 [16])
COc1cc(Cn2c(-c3cc(OC)c(OC)c(OC)c3)nc3ccc(-c4ccc5n[se]nc5c4)cc32)cc(OC)c1OC | Active | 2.7 | 9.4 | Active | 36.8 | 69.3 | Active | 60.5 | 11.7 | 57.6 | Active | 21.3 | Active | 8 (≈ 12.4 µM) | 26.4 (≈ 40.9 µM) | Active
COc1cc(Cn2c(-c3cc(OC)c(OC)c(OC)c3)nc3cc(-c4ccc5n[se]nc5c4)ccc32)cc(OC)c1OC | Active | – | – | – | – | – | – | – | – | – | – | – | – | 9.2 (≈ 14.3 µM) | 28.3 (≈ 43.8 µM) | Active
